# Bioassay records: PubChem, several laboratories
# Only a selection was taken, and hits are over-represented in it overall.
# CHOP inhibitor – inhibitors of CHOP promoter induction, primary screen, cell-based, unfolded protein response, luciferase reporter. CHO-K1 CHOP-promoter luciferase, tunicamycin-induced, 15-18 h. inhibition, % at 10 µM. 3.8% of 220,000 active. AID 2732, 2010;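 active = compounds that reduced the stress-induced luciferase reporter signal by more than about 70% of percent inhibition, limit read from the data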;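 note: 0% = tunicamycin plus vehicle and 100% = wells without tunicamycin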
# UPR CHOP act – activators of apoptotic CHOP UPR arm, primary screen, cell-based, CHO-CHOP luciferase reporter, luminescence, uHTS; activation, % at 10 µM; 0.34% of 330,000 active; AID 449763, 2010; UPR activation; percent of tunicamycin response over DMSO baseline;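 active = at 10 µM dose, activation of 40% or more, normalized to positive control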;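 note: 100% = tunicamycin at 10 µg/mL and 0% = DMSO alone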
#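 Dosing – one dose, 10 µM in 0.5% DMSO · System – CHO-CHOP cells, stable luciferase reporter of PERK-eIF2a-CHOP signalling · Input – 500 cells/well · Control set – tunicamycin 10 µg/mL final as positive, DMSO-only wells as negative · Timing – 6 h compound treatment, 37 °C · Measure – % activation vs tunicamycin · Technique – luminescence read with Steady-Glo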
# UPR XBP1 act – activators of adaptive XBP1 UPR arm, primary screen, cell-based, CHO-XBP1 luciferase reporter, luminescence, uHTS. IRE1-XBP1 UPR activation; percent of tunicamycin response, DMSO as zero. activation, % at 20 µM. 0.33% of 330,000 active;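 active = versus positive control, 20 µM dose yields 30% or more activation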;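 note: 100% = tunicamycin at 10 µg/mL and 0% = DMSO only wells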
#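 Material: CHO cell line with stable XBP1 luciferase reporter; schedule: 16-18 h cell attachment at 37 °C, then 6 h compound exposure; signal: glow luminescence from Steady-Glo reagent; medium: serum-containing F12 medium, 10% FBS; benchmarks: tunicamycin 10 µg/mL and vehicle-only wells; read-out: percent activation relative to tunicamycin reference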
# TLR9-MyD88 inh – inhibitors of TLR9-MyD88 association in cells, primary screen, cell-based, CHO, BLA complementation, fluorescence; Toll-like receptor 9 (Homo sapiens) + Myeloid differentiation primary response protein …; CCF4 FRET ratio; inhibition, % at 4.98 µM; 0.21% of 340,000 active; AID 504734, 2011;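 active = inhibition above the mean over all tested compounds plus 3 SD, cut at about 21% in these data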;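 note: 0% = DMSO only wells and 100% = clavulanate BLA inhibitor control wells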
# TLR4-MyD88 BLA – inhibitors of TLR4-MyD88 association in cells, primary screen, cell-based, HeLa CL3-4, BLA complementation, FRET ratio; Toll-like receptor 4 (Homo sapiens) + Myeloid differentiation primary response protein …; HeLa CL3-4 TLR4/MyD88 BLA complementation; inhibition, % at 8.4 µM; 0.18% of 200,000 active; AID 861, 2007; in the data active = inhibition above about 25%;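 note: 0% = vehicle and 100% = reference inhibitor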
# NOD2-RIPK2 inh – NOD2-RIPK2 binding disruptors in cells, primary screen, fluorescence, CHO cells, BLA complementation; Receptor-interacting serine/threonine-protein kinase 2 (Homo sapiens), O43353; CCF4 ratio; inhibition, % at 4.98 µM; 0.38% of 360,000 active; AID 624267, 2012; in the data active = inhibition above about 21%;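 note: 0% = vehicle only and 100% = reference blocker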
# Target sequence (O43353 whole entry, looked up): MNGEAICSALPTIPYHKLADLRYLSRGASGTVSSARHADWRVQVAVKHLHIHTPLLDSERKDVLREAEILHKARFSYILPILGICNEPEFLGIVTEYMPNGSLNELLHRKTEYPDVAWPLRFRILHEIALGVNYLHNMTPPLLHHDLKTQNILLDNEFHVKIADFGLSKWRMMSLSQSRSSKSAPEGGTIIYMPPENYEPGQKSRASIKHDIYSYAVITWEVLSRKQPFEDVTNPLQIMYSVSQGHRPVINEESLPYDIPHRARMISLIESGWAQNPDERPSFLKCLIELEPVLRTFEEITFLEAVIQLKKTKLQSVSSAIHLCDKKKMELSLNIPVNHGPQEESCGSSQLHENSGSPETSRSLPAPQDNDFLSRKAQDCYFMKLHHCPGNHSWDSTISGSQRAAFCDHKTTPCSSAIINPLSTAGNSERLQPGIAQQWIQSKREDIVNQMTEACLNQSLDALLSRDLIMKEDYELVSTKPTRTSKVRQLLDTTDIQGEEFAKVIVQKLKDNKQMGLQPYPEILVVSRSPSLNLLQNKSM
# CHOP confirm – retest of CHOP induction inhibitors, confirmation, cell-based; AID 504437, 2011; shares compounds with CHOP inhibitor; 45% of 2,100 active; inhibition, % at 10 µM; CHO-CHOP promoter luciferase reporter, tunicamycin-induced, luminescence;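 active = mean of three repeat readings of reporter signal inhibition above a set limit, cut at about 70% in these data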;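 note: 0% = tunicamycin plus vehicle and 100% = wells lacking tunicamycin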
# * = called active by the depositor; nt = not tested or not shown.
SMILES,CHOP inhibitor,UPR CHOP act,UPR XBP1 act,TLR9-MyD88 inh,TLR4-MyD88 BLA,NOD2-RIPK2 inh,CHOP confirm
Cc1ccc(C(=O)NNC(=O)CSc2nnc3c(n2)[nH]c2ccc(C)cc23)cc1,104*,-1,-1,2,-1,-2,13
O=C(Nc1ccc(F)cc1)Nc1ccc(N2CCCC2)c(S(=O)(=O)Nc2ccccc2Cl)c1,97*,10,6,0,-3,3,91*
O=C(CC(=O)NN=C1CCCCCC1)NCc1cccnc1,7,0,0,10,2,-6,nt
O=C(CSc1nccn1-c1ccccc1)Nc1ccc2c(c1)OCO2,-7,1,2,-7,1,-7,nt
CCCCNS(=O)(=O)c1ccc2nc(-c3cccnc3)cc(C(=O)NC(C)C)c2c1,5,2,-2,-7,10,7,nt
COc1ccc(N2C(=O)CC(Sc3nnc(-c4ccccc4)o3)C2=O)cc1 (configuration not stated),109*,-10,-7,4,1,6,5
COc1cccc2sc(NC(=O)c3ccc(Br)s3)nc12,104*,1,7,-3,3,6,48
Cc1ccc(-c2noc(CCC(=O)NCCCN3CCN(c4ccc(F)cc4)CC3)n2)cc1,20,1,-3,6,7,-9,nt
O=C(O)c1nn(-c2ccccc2-c2n[nH]c(=O)[nH]c2=O)c(=O)[nH]c1=O,0,3,-4,nt,nt,nt,nt
Cc1cc(C)c2c(CN(Cc3ccccc3)Cc3ccccc3)cc(=O)oc2c1,nt,nt,nt,nt,nt,0,nt
Cc1cc(Cl)c(S(=O)(=O)N2CCCCCC2)cc1OCC(=O)NC1CCCCC1,92*,2,0,2,9,-1,nt
O=C1C(C=Nc2ccc(F)cc2)=C(O)c2ccccc21,46,-4,-8,-2,1,-8,nt
CCC(NC(=O)Nc1nnc(C(F)(F)F)s1)(C(F)(F)F)C(F)(F)F,103*,9,-1,-5,19,-5,115*
FC(F)(F)c1cccc(NC(=S)N2CCN(c3cccc(C(F)(F)F)c3)CC2)c1,107*,-1,-1,-10,9,13,116*
CCN1CCCSC1=S,nt,nt,nt,nt,nt,-1,nt
Cn1c(=O)c2cc(S(=O)(=O)Nc3cc(C(=O)O)cc(C(=O)O)c3)ccc2n(C)c1=O,6,10,3,8,9,5,nt
COCCN1C(=O)CSCC1(C)C(=O)NCc1ccccc1 (configuration not stated),nt,nt,nt,nt,nt,-15,nt
CC(C)(C)c1cc(S(=O)(=O)CCc2ccccn2)cc(C(C)(C)C)c1F,97*,2,1,-11,11,9,131*
O=c1c(Cl)nc2cc(Cl)ccc2n1CCNc1ncc(C(F)(F)F)cc1Cl,107*,-12,-9,-7,10,-25,128*
Cc1cccc(NC(=O)C2(C)CC3c4ccccc4C2c2ccccc23)c1 (configuration not stated),103*,2,2,8,-13,-5,-9
COc1cc(-n2nnnc2SCC(=O)N2CCN(c3ccc(F)cc3)CC2)c(OC)cc1Cl,98*,nt,nt,-10,-1,6,49
COc1cccc(-n2nnnc2S(C)(=O)=O)c1,113*,-11,-8,22*,7,49*,115*
OC(c1ccc(OCc2ccccc2)cc1)c1nnc(-c2ccccc2)o1 (configuration not stated),97*,-2,-3,-2,4,9,-33
CCOc1ccc(NC(=NCc2ccc3c(c2)OCO3)SC2CC(=O)N(c3ccc(OCC)cc3)C2=O)cc1 (configuration not stated),98*,12,18,12,15,8,30
